Data published in ChEMBL document CHEMBL3784941, “Rational Design, Synthesis, and Preliminary Structure-Activity Relationships of α-Substituted-2-Phenylcyclopropane Carboxylic Acids as Inhibitors of Salmonella typhimurium O-Acetylserine Sulfhydrylase” (J Med Chem, 2016).
The source made the active and inactive calls. No cut-off for these calls is given here.

How the values were obtained:
[1] = Binding affinity to recombinant Salmonella typhimurium His10-tagged OASS-B expressed in Escherichia coli by fluorimetric titration method; design: species or system Salmonella enterica subsp. enterica serovar Typhimurium
Procedure, shortened: (§1)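 OASS coenzyme fluorescence titrated with ligand. Conditions were 0.5−1.0 μM enzyme in 100 mM Hepes, pH 7.0, at 20 °C. Excitation was at 412 nm and the emission spectra were recorded. Intensity at 500 nm, minus the ligand-free signal, was fitted to a single-site binding isotherm to give Kdiss.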

[2] = Binding affinity to recombinant Salmonella typhimurium His6-tagged OASS-A expressed in Escherichia coli by fluorimetric titration method; design: species or system Salmonella enterica subsp. enterica serovar Typhimurium; procedure, shortened: as §1
[3] = Solubility in 100 mM HEPES buffer at pH 7 containing 1% DMSO at >20 uM at 20 degC; type: physicochemical
[4] = system: Salmonella enterica subsp. enterica serovar Typhimurium; assay: Binding affinity to recombinant Salmonella typhimurium His6-tagged OASS-A expressed in Escherichia coli at <20 uM by fluorimetric titration method; procedure, shortened: as §1
[5] = Inhibition of recombinant Salmonella typhimurium His6-tagged OASS-A expressed in Escherichia coli using OAS as substrate by discontinuous assay; design: species or system Salmonella enterica subsp. enterica serovar Typhimurium
[6] = Inhibition of recombinant Salmonella typhimurium His10-tagged OASS-B expressed in Escherichia coli using OAS as substrate by discontinuous assay; design: species or system Salmonella enterica subsp. enterica serovar Typhimurium

Row | solubility [3] | Activity [4] | IC50 [5] | IC50 [6] | Molecule | Kd [1] | Kd [2]
1 |  |  |  |  | Cc1ccc(C[C@@]2(C(=O)O)C[C@H]2c2ccccc2)cc1 | 0.49 µM | 0.028 µM
2 |  |  |  |  | CC[C@]1(C(=O)O)C[C@@H]1c1ccccc1 (racemic) | 720 µM | 15 µM
3 |  |  |  |  | O=C(O)[C@@]1(Cc2ccccc2)C[C@@H]1c1ccccc1 | 197 µM | 50 µM
4 | Insoluble | inactive |  |  | CCOC(=O)[C@@]1(Cc2ccccc2)C[C@@H]1c1ccccc1 (relative stereo) |  | 
5 |  |  |  |  | O=C(O)[C@@]1(CCc2ccccc2)C[C@@H]1c1ccccc1 (relative stereo) | 27 µM | 14 µM
6 |  |  |  |  | O=C(O)[C@@]1(Cc2ccc(Cl)cc2)C[C@@H]1c1ccccc1 (racemic) | 0.76 µM | 0.156 µM
7 |  |  |  |  | O=C(O)[C@]1(Cc2ccccc2)C[C@H]1c1ccccc1 | 1.66 µM | 0.067 µM
8 |  |  |  |  | H-MNLNI-OH | 3000 µM | 120 µM
9 |  |  |  |  | Cc1ccc(C[C@]2(C(=O)O)C[C@@H]2c2ccccc2)cc1 | 121 µM | 81 µM
10 |  |  |  |  | O=C(O)[C@H]1C[C@@H]1c1ccccc1 (relative stereo) | 148 µM | 9.2 µM
11 |  |  |  |  | O=C(O)[C@@]1(Cc2ccccc2)C[C@@H]1c1ccccc1 (racemic) | 4.1 µM | 0.2 µM
12 |  |  |  |  | Cc1ccc(C[C@]2(C(=O)O)C[C@@H]2c2ccccc2)cc1 (racemic) | 1.2 µM | 0.077 µM
13 |  |  | 0.099 µM | 0.5 µM | O=C(O)[C@]1(Cc2ccc(Cl)cc2)C[C@H]1c1ccccc1 | 0.42 µM | 0.054 µM
14 |  |  | 14 µM | 48 µM | O=C(O)[C@@]1(Cc2ccc(Cl)cc2)C[C@@H]1c1ccccc1 | 152 µM | 84 µM
15 |  |  |  |  | CC[C@]1(C(=O)O)C[C@@H]1c1ccccc1 | > 2000 µM | 1200 µM
16 |  |  |  |  | CC[C@@]1(C(=O)O)C[C@H]1c1ccccc1 | 860 µM | 12.1 µM
